Data taken from ChEMBL document CHEMBL1154716, “Synthesis of some new S-triazine based chalcones and their derivatives as potent antimicrobial agents” (2010).
In brackets after ≈: the same amount, converted by molar mass. Activity calls are given as the source filed them. The calls are words filed in the database; no cut-off is given here.

Legend:
Bacillus cereus [1] = assay: Antimicrobial activity against Bacillus cereus at 10 ug/disk after 24 hrs by disk diffusion assay; assay type: functional
Procedure, shortened: (§1)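 Disc diffusion on 4 mm filter discs. Bacteria are grown overnight in LB at 28 C, then adjusted in saline to 1.0 × 10^5 cfu/ml. The suspension is mixed into top agar over peptone agar plates. Plates are incubated 24 h at 28 C, and growth-inhibition zone diameter is measured. Streptomycin and ampicillin controls are applied from a 1 mg/ml stock. Tests are done in duplicate.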

Micrococcus flavus [2] = assay: Antimicrobial activity against Micrococcus flavus at 10 ug/disk after 24 hrs by disk diffusion assay; assay type: functional; procedure, shortened: as §1
Staphylococcus aureus [3] = assay: Antimicrobial activity against Staphylococcus aureus at 10 ug/disk after 24 hrs by disk diffusion assay; assay type: functional; procedure, shortened: as §1
Escherichia coli [4] = assay: Antimicrobial activity against Escherichia coli at 10 ug/disk after 24 hrs by disk diffusion assay; assay type: functional; procedure, shortened: as §1
Pseudomonas aeruginosa [5] = assay: Antimicrobial activity against Pseudomonas aeruginosa at 10 ug/disk after 24 hrs by disk diffusion assay; assay type: functional; procedure, shortened: as §1
Enterobacter cloacae [6] = assay: Antimicrobial activity against Enterobacter cloacae at 10 ug/disk after 24 hrs by disk diffusion assay; assay type: functional; procedure, shortened: as §1
Salmonella typhimurium [7] = assay: Antimicrobial activity against Salmonella Typhimurium at 10 ug/disk after 24 hrs by disk diffusion assay; assay type: functional, organism-based; details: Salmonella enterica subsp. enterica serovar Typhimurium; procedure, shortened: as §1
Listeria monocytogenes [8] = assay: Antimicrobial activity against Listeria monocytogenes at 10 ug/disk after 24 hrs by disk diffusion assay; assay type: functional; procedure, shortened: as §1
Bacillus cereus [9] = assay: Antimicrobial activity against Bacillus cereus at 1 umol/disk after 24 hrs by disk diffusion assay; assay type: functional; procedure, shortened: as §1
Micrococcus flavus [10] = assay: Antimicrobial activity against Micrococcus flavus at 1 umol/disk after 24 hrs by disk diffusion assay; assay type: functional; procedure, shortened: as §1
Staphylococcus aureus [11] = assay: Antimicrobial activity against Staphylococcus aureus at 1 umol/disk after 24 hrs by disk diffusion assay; assay type: functional; procedure, shortened: as §1
Escherichia coli [12] = assay: Antimicrobial activity against Escherichia coli at 1 umol/disk after 24 hrs by disk diffusion assay; assay type: functional; procedure, shortened: as §1
Pseudomonas aeruginosa [13] = assay: Antimicrobial activity against Pseudomonas aeruginosa at 1 umol/disk after 24 hrs by disk diffusion assay; assay type: functional; procedure, shortened: as §1
Enterobacter cloacae [14] = assay: Antimicrobial activity against Enterobacter cloacae at 1 umol/disk after 24 hrs by disk diffusion assay; assay type: functional; procedure, shortened: as §1
Salmonella typhimurium [15] = assay: Antimicrobial activity against Salmonella Typhimurium at 1 umol/disk after 24 hrs by disk diffusion assay; assay type: functional, organism-based; details: Salmonella enterica subsp. enterica serovar Typhimurium; procedure, shortened: as §1
Listeria monocytogenes [16] = assay: Antimicrobial activity against Listeria monocytogenes at 1 umol/disk after 24 hrs by disk diffusion assay; assay type: functional; procedure, shortened: as §1
Bacillus cereus [17] = assay: Antimicrobial activity against Bacillus cereus at 1 umol/spot after 18 hrs by TLC-bioautographic method; assay type: functional
Procedure, shortened: (§2)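 TLC bioautography. Samples are spotted on silica gel TLC plates, then sprayed with bacteria (1.0 × 10^5 cfu/ml) in tryptic soy broth. Plates are incubated 18 h at 37 C and sprayed with 3% aqueous p-iodonitrotetrazolium violet. After a further 3 h, growth is stopped with 70% EtOH. White zones on a pink background are scored as inhibition-zone diameter with standard errors.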

Micrococcus flavus [18] = assay: Antimicrobial activity against Micrococcus flavus at 1 umol/spot after 18 hrs by TLC-bioautographic method; assay type: functional; procedure, shortened: as §2
Staphylococcus aureus [19] = assay: Antimicrobial activity against Staphylococcus aureus at 1 umol/spot after 18 hrs by TLC-bioautographic method; assay type: functional; procedure, shortened: as §2
Escherichia coli [20] = assay: Antimicrobial activity against Escherichia coli at 1 umol/spot after 18 hrs by TLC-bioautographic method; assay type: functional; procedure, shortened: as §2
Pseudomonas aeruginosa [21] = assay: Antimicrobial activity against Pseudomonas aeruginosa at 1 umol/spot after 18 hrs by TLC-bioautographic method; assay type: functional; procedure, shortened: as §2
Enterobacter cloacae [22] = assay: Antimicrobial activity against Enterobacter cloacae at 1 umol/spot after 18 hrs by TLC-bioautographic method; assay type: functional; procedure, shortened: as §2
Salmonella typhimurium [23] = assay: Antimicrobial activity against Salmonella Typhimurium at 1 umol/spot after 18 hrs by TLC-bioautographic method; assay type: functional; procedure, shortened: as §2
Listeria monocytogenes [24] = assay: Antimicrobial activity against Listeria monocytogenes at 1 umol/spot after 18 hrs by TLC-bioautographic method; assay type: functional; procedure, shortened: as §2
Bacillus cereus [25] = assay: Antimicrobial activity against Bacillus cereus after 24 hrs by microdilution technique; assay type: functional
Procedure, shortened: (§3)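 Broth microdilution in LB medium. Inoculum is 1.0 × 10^4 cfu per well, from a saline-adjusted suspension of 1.0 × 10^5 cfu/ml. Compounds are dissolved in DMSO. Incubated 24 h at 28 C. MIC is the lowest concentration with no visible growth under a binocular microscope. MBC is read by subculture into fresh broth for 72 h, with no growth taken as 99.5% kill. OD is read at 655 nm.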

Micrococcus flavus [26] = assay: Antimicrobial activity against Micrococcus flavus after 24 hrs by microdilution technique; assay type: functional; procedure, shortened: as §3
Staphylococcus aureus [27] = assay: Antimicrobial activity against Staphylococcus aureus after 24 hrs by microdilution technique; assay type: functional; procedure, shortened: as §3
Escherichia coli [28] = assay: Antimicrobial activity against Escherichia coli after 24 hrs by microdilution technique; assay type: functional; procedure, shortened: as §3
Pseudomonas aeruginosa [29] = assay: Antimicrobial activity against Pseudomonas aeruginosa after 24 hrs by microdilution technique; assay type: functional; procedure, shortened: as §3
Enterobacter cloacae [30] = assay: Antimicrobial activity against Enterobacter cloacae after 24 hrs by microdilution technique; assay type: functional; procedure, shortened: as §3
Salmonella typhimurium [31] = assay: Antimicrobial activity against Salmonella Typhimurium after 24 hrs by microdilution technique; assay type: functional, Salmonella enterica subsp. enterica serovar Typhimurium; details: Salmonella enterica; procedure, shortened: as §3
Listeria monocytogenes [32] = assay: Antimicrobial activity against Listeria monocytogenes after 24 hrs by microdilution technique; assay type: functional; procedure, shortened: as §3

| Structure (SMILES) | inhibition zone (IZ) (Bacillus cereus [1]) | inhibition zone (IZ) (Staphylococcus aureus [3]) | inhibition zone (IZ) (Escherichia coli [4]) | inhibition zone (IZ) (Pseudomonas aeruginosa [5]) | inhibition zone (IZ) (Enterobacter cloacae [6]) | inhibition zone (IZ) (Salmonella typhimurium [7]) | inhibition zone (IZ) (Listeria monocytogenes [8]) | inhibition zone (IZ) (Bacillus cereus [9]) | inhibition zone (IZ) (Micrococcus flavus [10]) | inhibition zone (IZ) (Staphylococcus aureus [11]) | inhibition zone (IZ) (Escherichia coli [12]) | inhibition zone (IZ) (Pseudomonas aeruginosa [13]) | inhibition zone (IZ) (Enterobacter cloacae [14]) | inhibition zone (IZ) (Salmonella typhimurium [15]) | inhibition zone (IZ) (Listeria monocytogenes [16]) | inhibition zone (IZ) (Bacillus cereus [17]) | inhibition zone (IZ) (Micrococcus flavus [18]) [millimeter] | inhibition zone (IZ) (Staphylococcus aureus [19]) | inhibition zone (IZ) (Escherichia coli [20]) | inhibition zone (IZ) (Pseudomonas aeruginosa [21]) | other results |
| --- | --- | --- | --- | --- | --- | --- | --- | --- | --- | --- | --- | --- | --- | --- | --- | --- | --- | --- | --- | --- | --- |
| COc1ccccc1-c1cc(-c2ccc(Nc3nc(Nc4ccccc4)nc(Nc4ccccc4)n3)cc2)nc(N)n1 | inactive | inactive | inactive | inactive | inactive | inactive | inactive | inactive | 0.03 millimeter | inactive | inactive | inactive | inactive | inactive | inactive | inactive | 0.06 | 0.03 millimeter | inactive | inactive | zone of inhibition at 10 µg/disc (Micrococcus flavus [2]; read-out: IZ): 6 mm; inhibition zone (IZ) (Enterobacter cloacae [22]): inactive; inhibition zone (IZ) (Salmonella typhimurium [23]; Salmonella enterica subsp. enterica serovar Typhimurium): inactive; inhibition zone (IZ) (Listeria monocytogenes [24]): 0.09 millimeter; MBC (Bacillus cereus [25]): 181 µM (≈ 100 µg/mL); MIC (Bacillus cereus [25]): 90.5 µM (≈ 50.1 µg/mL); MBC (Micrococcus flavus [26]): 181 µM (≈ 100 µg/mL); MIC (Micrococcus flavus [26]): 90.5 µM (≈ 50.1 µg/mL); MBC (Staphylococcus aureus [27]): 181 µM (≈ 100 µg/mL); MIC (Staphylococcus aureus [27]): 90.5 µM (≈ 50.1 µg/mL); MBC (Escherichia coli [28]): 362 µM (≈ 200 µg/mL); MIC (Escherichia coli [28]): 181 µM (≈ 100 µg/mL); MBC (Pseudomonas aeruginosa [29]): 362 µM (≈ 200 µg/mL); MIC (Pseudomonas aeruginosa [29]): 181 µM (≈ 100 µg/mL); MBC (Enterobacter cloacae [30]): 362 µM (≈ 200 µg/mL); MIC (Enterobacter cloacae [30]): 181 µM (≈ 100 µg/mL); MBC (Salmonella typhimurium [31]): 362 µM (≈ 200 µg/mL); MIC (Salmonella typhimurium [31]): 181 µM (≈ 100 µg/mL); MBC (Listeria monocytogenes [32]): 724 µM (≈ 401 µg/mL); MIC (Listeria monocytogenes [32]): 724 µM (≈ 401 µg/mL) |
| O=C(/C=C/c1ccc(Cl)cc1)c1ccc(Nc2nc(Nc3ccccc3)nc(Nc3ccccc3)n2)cc1 | inactive | inactive | inactive | inactive | inactive | inactive | inactive | inactive | inactive | inactive | inactive | inactive | inactive | inactive | inactive | inactive | 0.07 | inactive | inactive | inactive | inhibition zone (IZ) (Micrococcus flavus [2]): inactive; inhibition zone (IZ) (Enterobacter cloacae [22]): 0.08 millimeter; inhibition zone (IZ) (Salmonella typhimurium [23]): 0.09 millimeter; inhibition zone (IZ) (Listeria monocytogenes [24]): 0.07 millimeter; MBC (Bacillus cereus [25]): 386 µM (≈ 200 µg/mL); MIC (Bacillus cereus [25]): 193 µM (≈ 100 µg/mL); MBC (Micrococcus flavus [26]): 386 µM (≈ 200 µg/mL); MIC (Micrococcus flavus [26]): 193 µM (≈ 100 µg/mL); MBC (Staphylococcus aureus [27]): 772 µM (≈ 401 µg/mL); MIC (Staphylococcus aureus [27]): 386 µM (≈ 200 µg/mL); MBC (Escherichia coli [28]): 772 µM (≈ 401 µg/mL); MIC (Escherichia coli [28]): 772 µM (≈ 401 µg/mL); MBC (Pseudomonas aeruginosa [29]): 772 µM (≈ 401 µg/mL); MIC (Pseudomonas aeruginosa [29]): 386 µM (≈ 200 µg/mL); MBC (Enterobacter cloacae [30]): 386 µM (≈ 200 µg/mL); MIC (Enterobacter cloacae [30]): 193 µM (≈ 100 µg/mL); MBC (Salmonella typhimurium [31]): 772 µM (≈ 401 µg/mL); MIC (Salmonella typhimurium [31]): 386 µM (≈ 200 µg/mL); MBC (Listeria monocytogenes [32]): 772 µM (≈ 401 µg/mL); MIC (Listeria monocytogenes [32]): 386 µM (≈ 200 µg/mL) |
